# Source: PubChem BioAssay (several laboratories)
# Shown are actives, neighbours in structure and some others; about 2.3% of the full set was active somewhere.
# NR2E3 ag-1: NR2E3 agonists in two-hybrid cells, primary screen, cell-based, luminescence, CHO-S, Gal4-NCOR/VP16-NR2E3. Photoreceptor-specific nuclear receptor (Homo sapiens), Q9Y5X4. luciferase. inhibition of corepressor binding, % at 3.98 µM. hit rate 0.35% among 360,000. AID 602229, 2012;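 active = inhibition above the mean of all tested compounds plus 3 SD, cut at about 70% in these data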;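 note: 0% = DMSO with NR2E3 transfected cells and 100% = cells lacking NR2E3 construct; higher means lower luciferase signal from less NR2E3 corepressor binding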
# Target sequence (Q9Y5X4 whole entry, looked up, the tested form may be a part): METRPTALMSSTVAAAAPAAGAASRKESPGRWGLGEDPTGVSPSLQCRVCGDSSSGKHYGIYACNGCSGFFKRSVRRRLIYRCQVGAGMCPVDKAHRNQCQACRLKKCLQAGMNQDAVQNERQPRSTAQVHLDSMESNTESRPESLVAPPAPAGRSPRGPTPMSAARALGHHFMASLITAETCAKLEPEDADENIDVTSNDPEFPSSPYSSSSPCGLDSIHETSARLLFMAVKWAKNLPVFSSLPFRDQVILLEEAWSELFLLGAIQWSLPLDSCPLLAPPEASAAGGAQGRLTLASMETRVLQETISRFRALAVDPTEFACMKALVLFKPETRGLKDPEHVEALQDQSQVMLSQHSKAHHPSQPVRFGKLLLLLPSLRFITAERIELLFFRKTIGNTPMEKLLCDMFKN
# NR2F2 inh: NR2F2 transcriptional activity inhibitors, primary screen, cell-based, luciferase reporter, HEK293T, luminescence; inhibition, % at 8.6 µM; HEK293T NGFI-A luciferase reporter; hit rate 0.7% among 370,000;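 active = inhibition above a per-plate cutoff, mean inhibition of test wells between control levels plus 3 SD, cut at about 38% in these data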;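 note: cells cotransfected with COUP-TFII expression vector driving the NGFI-A reporter; 0% = median of COUP-TF2 test wells and 100% = reporter-only cells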
# CHT allo act: CHT positive allosteric modulators, primary screen, cell-based, membrane potential dye, choline EC20. AID 488977, 2010. B-score at 10 µM. CHT-expressing cells; active compounds read high; LV-AA mutant CHT in HEK293 cells. High affinity choline transporter 1 (Homo sapiens), Q9GZV3. hit rate 0.49% among 310,000;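 active = initial fluorescence not abnormally high and integrated response B-score, plate-corrected, over 3 SD above library mean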
# GalR3 antagonist: GalR3 antagonists in HEK293 cells, primary screen, cell-based, fluorescence readout | hit rate 0.44% among 360,000 | inhibition, % at 3 µM | HEK293 GalR3-CNG cAMP membrane potential fluorescence; galR3 body fused to GalR1 C-terminus | Galanin receptor type 3 (Homo sapiens), O60755;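 active = inhibition above the screen-wide average plus 3 SD, cut at about 13% in these data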;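 note: forskolin and galanin both at EC90 stimulate the cells; cAMP rise reported by CNG channel membrane potential dye signal; 0% = forskolin plus galanin with DMSO and 100% = forskolin alone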
# CHT inh: inhibitors of human choline transporter CHT | hit rate 0.86% among 310,000 | B-score at 10 µM | High affinity choline transporter 1 (Homo sapiens), Q9GZV3 | AID 488975, 2010 | CHT-expressing cells, membrane potential dye, choline response; active compounds read low;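 active = B-score over 3 SD under the library average, and starting fluorescence ratio not unusually high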;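 note: choline stimulus applied at its EC90 after an EC20 pre-addition; B-score computed on integrated fluorescence ratio after choline addition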
# NR2E3 ag-2: inhibitors of NR2E3-RetCOR corepressor binding, primary screen, NR2E3 agonist project, biochemical, TR-FRET, GST-NR2E3, biotin-RetCOR; Photoreceptor-specific nuclear receptor (Homo sapiens), Q9Y5X4; 1536-well; inhibition of corepressor binding, % at 4.78 µM; hit rate 0.12% among 320,000;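 active = percent inhibition above the cutoff of mean plus 3 SD of all tested compounds, set per screening campaign, cut at about 20% in these data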;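 note: 0% = DMSO wells and 100% = biotin wells as full block of FRET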
#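 Format: 1536-well format; test system: GST-NR2E3 and biotin-RetCOR proteins; read-out basis: percent inhibition of TR-FRET ratio; timing: 5 h incubation at 4 °C; detection: time-resolved FRET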
# CHT block conf: CHT inhibitors, confirmation, cell-based, membrane potential dye, duplicate | shares compounds with CHT inh | CHT-expressing cells, choline membrane potential dye; LV-to-AA substituted CHT, HEK293 cells | CHT activity remaining % of control (active compounds read low), % at 10 µM | hit rate 70% among 2,400;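 active = choline transporter activity left, mean of duplicates at 10 µM, below buffer-only control mean minus 3 SD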;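 note: depolarization triggered by choline at its EC90 following an EC20 pre-addition; 0% = hemicholinium-3 full block and 100% = buffer-only control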
# HEK293 MPD ctr: membrane potential effects in parental HEK293, counter-screen for CHT inhibitor project, cell-based, membrane potential dye; shares compounds with CHT inh; choline response; active = decrease or increase beyond buffer ±3SD; membrane potential ratio readout (active if shifted either direction beyond buffer ±3SD; no single direction) at 10 µM; hit rate 4% among 2,400; AID 493222, 2011;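 note: parental cells lack the transporter so any hit is non-specific; ratio is peak minus trough fluorescence over baseline after EC90 choline challenge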
# * hit, by the source's call; i = inactive; x = no result given.
SMILES,NR2E3 ag-1,NR2F2 inh,CHT allo act,GalR3 antagonist,CHT inh,NR2E3 ag-2,CHT block conf,HEK293 MPD ctr
CC(C)Oc1cccc(-c2n[nH]c(=S)n2N=Cc2cccc([N+](=O)[O-])c2)c1,x,-14,x,x,x,x,x,x
COc1ccc(/C=C2\Cc3ccccc3C2=O)cc1OC,-37,-7,i,-9,i,x,x,x
COc1ccc(S[C@]2(C(=O)N3CCCC3)CC(=O)N(C(=O)/C=C/c3ccccc3)[C@@H]2c2ccc(OC)cc2)cc1,x,15,x,x,x,x,x,x
CCOC(=O)c1cc2c(s1)-c1c(C)cccc1OC2,-55,-14,i,x,-6.8*,0,68%*,i
CCn1c(N2CCN(S(=O)(=O)c3ccc(OC)cc3)CC2)nc2ccccc21,19,9,i,-10,-7.9*,-5,71%*,i
CCN(CC)CCCN(C(=O)c1ccc(OC)cc1)c1nc(-c2ccc(OC)cc2)cs1,-12,-4,i,-9,-5.4*,2,44%*,i
O=C(Nc1ccccc1)c1ccc(=O)n(Cc2ccc(F)c(F)c2)c1,-11,-2,i,3,-6.4*,2,i,i
CC(C)(CNC(=O)CCC1CCCC1)CNC(=O)CCC1CCCC1,3,2,i,-3,i,2,x,x
Cc1ccc2nc(NC(=O)CN3C(=O)C4CC=CCC4C3=O)sc2c1 (stereo not given),-19,-13,i,3,-5.2*,6,i,i
CNC(=O)[C@@H]1CC=C[C@@H]2CCN(c3ccccc3)C(=O)[C@@H]21,x,-13,x,x,x,x,x,x
Cc1ccc(OCCOc2ccc(Cl)cc2Cl)c(Br)n1,x,-19,x,x,x,x,x,x
Cc1occc1C(=O)NNC(=S)NC(=O)COc1ccc(Cl)cc1Cl,-78,-23,i,-1,-9.4*,-1,58%*,i
CC(=O)c1cc2c(cc1NC(=O)CCNC(=O)c1ccccc1Cl)OCO2,24,7,i,-4,-5.6*,-2,50%*,i
O=C(Cn1c(=O)c2cccn2c2cccnc21)NCCCN1CCN(c2ccc(Cl)cc2)CC1,x,-3,x,x,x,x,x,x
O=C(Cn1nc(-c2ccccc2)ccc1=O)NCc1ccc(F)cc1,-9,-16,i,-3,-6.3*,-1,49%*,i
COc1ccc(S(=O)(=O)Nc2nc3ccccc3nc2Nc2ccc3c(c2)OCO3)cc1,x,x,i,x,i,-2,x,x
O=[N+]([O-])c1ccc(SCCc2ccccn2)cc1,-26,-17,i,0,-6.5*,-1,53%*,i
COc1cc(/C=C2/C(=O)c3cccc([N+](=O)[O-])c3C2=O)c(Br)cc1O,11,2,i,-6,-7.2*,0,43%*,i
COc1cc(SC)ccc1C(=O)NC1CCCCC1,-7,-32,i,-8,-6.2*,4,i,i
O=C(NC1CCCCC1)N1CCN(c2ccc([N+](=O)[O-])cc2)CC1,31,19,i,-4,i,5,x,x
c1ncn(C23CC4CC(CC(C4)C2)C3)n1,7,13,i,-1,i,1,x,x
O=C1N[C@@H](Cc2ccccc2)COC(=O)[C@H](Cc2ccc(F)cc2)C/C=C\C[C@H]1CC(=O)N(CCO)Cc1ccccc1,-23,22,x,-5,x,x,x,x
